Results: ChEMBL document CHEMBL4177753, “Structural Modification of Natural Product Ganomycin I Leading to Discovery of a α-Glucosidase and HMG-CoA Reductase Dual Inhibitor Improving Obesity and Metabolic Dysfunction in Vivo” (J Med Chem, 2018)
The source made the active and inactive calls. The rule behind the calls is not given here.

Columns and labels:
[1] = target: T1, 3-hydroxy-3-methylglutaryl-coenzyme A reductase (Sus scrofa) (UniProt Q1W675); test: (§1) Inhibition of pig liver microsomal HMG-CoA reductase by colorimetric method
T1 sequence (whole entry): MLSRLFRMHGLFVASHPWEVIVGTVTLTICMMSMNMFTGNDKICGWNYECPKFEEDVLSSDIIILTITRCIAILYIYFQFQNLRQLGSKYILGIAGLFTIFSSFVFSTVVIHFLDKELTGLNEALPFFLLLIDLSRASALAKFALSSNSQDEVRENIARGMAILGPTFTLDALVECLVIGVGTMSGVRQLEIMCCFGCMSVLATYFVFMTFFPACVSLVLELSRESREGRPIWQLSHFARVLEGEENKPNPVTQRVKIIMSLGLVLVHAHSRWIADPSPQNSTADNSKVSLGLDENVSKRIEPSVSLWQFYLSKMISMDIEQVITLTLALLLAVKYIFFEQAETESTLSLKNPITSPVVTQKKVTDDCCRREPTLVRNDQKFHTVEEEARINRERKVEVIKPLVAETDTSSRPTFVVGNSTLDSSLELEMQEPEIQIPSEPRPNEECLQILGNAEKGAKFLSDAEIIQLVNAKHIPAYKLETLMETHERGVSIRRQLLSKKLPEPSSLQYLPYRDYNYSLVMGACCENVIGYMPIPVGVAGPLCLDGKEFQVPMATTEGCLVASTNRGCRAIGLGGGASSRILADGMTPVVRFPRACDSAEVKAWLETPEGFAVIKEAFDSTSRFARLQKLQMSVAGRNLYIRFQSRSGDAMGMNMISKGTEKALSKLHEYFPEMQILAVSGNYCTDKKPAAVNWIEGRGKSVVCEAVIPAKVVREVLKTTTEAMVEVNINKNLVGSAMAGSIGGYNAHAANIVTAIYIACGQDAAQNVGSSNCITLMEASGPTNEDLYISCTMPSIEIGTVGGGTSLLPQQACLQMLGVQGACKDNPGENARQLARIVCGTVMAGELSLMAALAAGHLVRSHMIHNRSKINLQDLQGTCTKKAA
Procedure, shortened: (§2)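 Pig liver microsomal HMG-CoA reductase; compounds tested at several concentrations, each in triplicate; control uses phosphate buffer instead of compound, blank uses buffer instead of enzyme. Absorbance read at 405 nm; % inhibition from blank-corrected OD of test versus control; IC50 fitted from the inhibition-concentration series.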

[2] = target: T2, 3-hydroxy-3-methylglutaryl-coenzyme A reductase (Sus scrofa, UniProt Q1W675); test: as §1; procedure, shortened: as §2
T2 sequence (Q1W675 whole entry): T1 sequence (whole entry)

[3] = system: Mus musculus; test: Toxicity in C57BL/6J mouse assessed as effect on plasma AST levels at 30 mg/kg administered daily via oral gavage for 3 months; type: organism-based; conditions: in vivo
Procedure, shortened: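 Long-term safety study in C57BL/6J mice, 20 male and 20 female, sorted by gender, blood glucose and body weight into four groups (n = 10 each). Treated groups of each sex got 30.0 mg/kg daily by oral gavage in soybean vehicle. Vehicle groups got an equal volume of soybean. Dosing ran three months, with behavior, survival, body weight, blood glucose, liver function and organ coefficients recorded.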

[4] = system: Mus musculus; test: Antiobesity activity in C57BL/6J DIO mouse assessed as reduction in weight gain at 3 mg/kg administered daily via oral gavage for 5 weeks relative to vehicle-treated control; type: functional; design: scale not given: the % may be the effect or the level left
Procedure, shortened: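 Male C57BL/6J mice on high-fat diet, n = 8 per group, grouped by blood glucose and body weight. Daily oral gavage at 0.3, 1.0 or 3.0 mg/kg in soybean vehicle for 5 weeks. Vehicle groups were on normal diet and on high-fat diet.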

[5] = system: Mus musculus; test: Hypoglycemic activity in ob/ob mouse assessed as decrease in free diet blood glucose levels administered daily via oral gavage for 28 days; type: functional, organism-based
Procedure, shortened: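 Male ob/ob mice, n = 10 per group, daily gavage at 0.3, 1.0 or 3.0 mg/kg in soybean vehicle. Fasting and free-diet blood glucose and HbA1c measured.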

[6] = system: Mus musculus; test: Hypoglycemic activity in ob/ob mouse assessed as decrease in blood glucose AUC at 0.3 to 3 mg/kg administered daily via oral gavage for 25 days by OGTT; type: functional, organism-based
Procedure, shortened: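 Male ob/ob or high-fat-diet C57BL/6J mice dosed daily by gavage at 0.3–3.0 mg/kg. OGTT: glucose 2 g/kg orally after overnight fast. ITT: insulin 0.6 U/kg i.p. after 4 h fast. Glucometer readings at 0, 40, 80 and 120 min; AUC computed from the curves.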

[7] = system: Mus musculus; test: Hypolipidemic activity in ob/ob mouse assessed as decrease in serum total cholesterol levels administered daily via oral gavage for 31 days; type: functional, organism-based
[8] = system: Mus musculus; test: Hypolipidemic activity in C57BL/6J DIO mouse assessed as decrease in plasma free fatty acid levels at 0.3 to 3 mg/kg administered daily via oral gavage for 5 weeks; type: functional, organism-based
Procedure, shortened: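 High-fat-diet male C57BL/6J mice, n = 8 per group, daily gavage at 0.3–3.0 mg/kg in soybean vehicle for 5 weeks. Serum total cholesterol, triglycerides and free fatty acids measured.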

[9] = system: Mus musculus; test: Hypolipidemic activity in ob/ob mouse assessed as decrease in liver total cholesterol levels at 0.3 to 3 mg/kg administered daily via oral gavage for 31 days; type: functional, organism-based
[10] = system: Prevotella; test: Decrease in Prevotella levels in cecum of ob/ob mouse at 3 mg/kg administered daily via oral gavage for 31 days by 16S rRNA gene high-throughput sequencing method; type: functional, organism-based
Procedure, shortened: (§3)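 Male ob/ob mice dosed daily by gavage at 1.0 or 3.0 mg/kg, compared with vehicle group. DNA extracted from about 150 mg caecum contents. 16S rRNA V3–V4 region amplified and sequenced on Illumina HiSeq PE250. Community compared by NMDS/MRPP; discriminant taxa identified by LEfSe.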

[11] = system: Fusobacterium; test: Decrease in Fusobacterium levels in cecum of ob/ob mouse at 3 mg/kg administered daily via oral gavage for 31 days by 16S rRNA gene high-throughput sequencing method; type: functional, organism-based; procedure, shortened: as §3
[12] = system: Oscillibacter; test: Decrease in Oscillibacter levels in cecum of ob/ob mouse at 3 mg/kg administered daily via oral gavage for 31 days by 16S rRNA gene high-throughput sequencing method; type: functional, organism-based; procedure, shortened: as §3
[13] = system: Mus musculus; test: Reduction of plasma LPS levels in ob/ob mouse at 1 mg/kg administered daily via oral gavage for 31 days by ELISA relative to vehicle-treated control; type: functional; design: scale not given: the % may be the effect or the level left
Procedure, shortened: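 Male ob/ob mice treated daily by gavage (soybean vehicle); plasma LPS and TNF-α quantified by ELISA kits. For antibiotic groups, ob/ob mice first received an oral antibiotic cocktail (ampicillin 1 g/L, vancomycin, neomycin, gentamycin, erythromycin) for three weeks, then 3.0 mg/kg/day; n = 8 per group.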

[14] = system: Mus musculus; test: Upregulation of Pparg mRNA expression in ob/ob mouse ileum at 3 mg/kg administered daily via oral gavage for 31 days by RNA-seq analysis; type: functional, organism-based
[15] = system: Mus musculus; test: Decrease in nitrate levels in ob/ob mouse colonic lumen at 3 mg/kg administered daily via oral gavage for 31 days by Griess assay; type: functional, organism-based
Procedure, shortened: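 Male ob/ob mice dosed daily by gavage in soybean vehicle. Nitrate measured in intestinal contents by Griess assay.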

[16] = system: Mus musculus; test: Hypolipidemic activity in antibiotic-treated ob/ob mouse assessed as decrease in hepatic triglycerides levels at 3 mg/kg administered daily via oral gavage for 3 weeks; type: functional, organism-based
Procedure, shortened: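 Male ob/ob mice pretreated three weeks with ampicillin (1 g/L), vancomycin, neomycin, gentamycin and erythromycin. Groups of n = 8 given 3.0 mg/kg/day orally in soybean vehicle versus vehicle. Plasma and hepatic lipids, fasting glucose, OGTT (glucose 2 g/kg after overnight fast) and HbA1c measured.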

Structure (SMILES): CC(C)=CCC/C(C)=C/CCC1=C[C@H](c2ccc(C(C)(C)C)cc2)OC1=O
- inhibition [1]: Dose-dependent effect
- IC50 [2]: 5.82 µM
- Activity [3]: Non-Toxic
- Activity [4]: 25.4%
- Activity [5]: Dose-dependent effect
- Activity [6]: Active
- Activity [7]: Dose-dependent effect
- Activity [8]: Active
- Activity [9]: Active
- Activity [10]: Active
- Activity [11]: Active
- Activity [12]: Active
- Activity [13]: 29.8%
- Activity [14]: Active
- Activity [15]: Active
- Activity [16]: inactive
